How the values were obtained:
[1] = test system: folate receptor-a (FR-α); conditions: cited from earlier work
[2] = test system: IGROV-1 cells; test: Antibody recruitment / binding on cells, flow cytometry; format: cell-based, human
[3] = test system: IGROV-1 cells; test: ADCC assay; format: cell-based, human
[4] = test system: IGROV-1 cells; conditions: IGROV-1 cells (EGFR/FR-α double positive); cited from earlier work
[5] = test system: KHYG-1/CD16a-158V cells co-cultured with IGROV-1 cells; test: CD107a mobilization assay, flow cytometry; format: cell-based, human; conditions: Fc-ARM2 10 nM + anti-CD20 100 nM, 6 h, E/T = 1
Summary of the method: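 Human NK line KHYG-1 expressing CD16a-158V co-cultured 6 h with FR-α+ IGROV-1 ovarian adenocarcinoma cells (E/T 1) with the indicated reagents. Surface CD107a on NK cells read by flow cytometry. Mean ± SEM; two experimental repeats; one-way ANOVA with Tukey's multiple comparison test.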

[6] = test system: A549 lung cancer cells (FR-α−); test: ADCC assay; format: cell-based, human; conditions: Fc-ARM2 + anti-CD20, 16 h, E/T 1-8, n = 3, Fig. S7
[7] = test system: IGROV-1 cells; test: Mouse IgG recruitment and NK cell activation; format: cell-based, human; conditions: Fc-ARM2 10 nM, mouse IgG 100 nM; flow cytometry n = 4; ADCC 16 h n = 3; Fig. S11
[8] = test system: IGROV-1 cells (FR-α+); test: Antibody recruitment to cancer cells, fluorescence microscopy; format: cell-based, human; conditions: Fc-ARM2 100 nM
[9] = test system: KHYG-1/CD16a-158V NK cells co-cultured with IGROV-1 cells; test: IFN-γ secretion from NK cells, ELISA; format: cell-based, human

Which “Affinity to FR-α” value [1] does the source give for `Nc1nc(=O)c2nc(CNc3ccc(C(=O)N[C@@H](CCC(=O)O)C(=O)O)cc3)cnc2[nH]1` [FA, folic acid] here?
Its value is “sub-nanomolar”.

Which “Change in MFI of fluorescein-labeled anti-EGFR mAb on cells” value ([2]; 10 nM Fc-ARM1 added, Fig. S9A) does the source give for `CC(C)C[C@@H]1NC(=O)[C@H](Cc2c[nH]cn2)NC(=O)[C@H](Cc2c[nH]c3ccccc23)NC(=O)[C@H](C)NC(=O)[C@@H](NC(=O)[C@H](CC(=O)O)NC(=O)CCOCCOCCOCCOCCOCCOCCNC(=O)CC[C@H](NC(=O)c2ccc(NCc3cnc4nc(N)[nH]c(=O)c4n3)cc2)C(=O)O)CSSC[C@@H](C(=O)N[C@H](C(N)=O)[C@@H](C)O)NC(=O)[C@H](Cc2c[nH]c3ccccc23)NC(=O)[C@H](C(C)C)NC(=O)[C@H](CC(C)C)NC(=O)[C@H](CCC(=O)O)NC(=O)CNC1=O` [Fc-ARM1] here?
The value was “about a six-fold increase in MFI”.

And the “ADCC (% cytotoxicity) after 4 h co-culture” value ([3]; Fc-ARM + anti-CD20, 4 h, E/T 1-8, n = 3, Fig. 4A)?
Its value is “did not show detectable cytotoxicity”.

And the “Effect on ADCC activity of anti-EGFR mAb” value [4]?
The value was “inhibited the ADCC activity”.

For `CC(C)C[C@@H]1NC(=O)[C@H](Cc2c[nH]cn2)NC(=O)[C@H](Cc2c[nH]c3ccccc23)NC(=O)[C@H](C)NC(=O)[C@@H]2CSSC[C@H](NC(=O)[C@H](Cc3c[nH]c4ccccc34)NC(=O)[C@H](C(C)C)NC(=O)[C@H](CC(C)C)NC(=O)[C@H](CCC(=O)O)NC(=O)CNC1=O)C(=O)N[C@@H]([C@@H](C)O)C(=O)N[C@H](C(N)=O)CSSC[C@H](NC(=O)CCOCCOCCOCCOCCOCCOCCNC(=O)CC[C@H](NC(=O)c1ccc(NCc3cnc4nc(N)[nH]c(=O)c4n3)cc1)C(=O)O)C(=O)N[C@@H](CC(=O)O)C(=O)N2` [Fc-ARM2], which “Surface mobilization of CD107a on NK cells” value [5] is on record?
The value was “surface mobilization of CD107a”.

What about the “Amount of recruited IgG-FITC (MFI)” value ([2]; 10 nM Fc-ARM, increasing IgG-FITC, n = 3, Fig. 2E) of the same compound?
Its value is “recruited a higher amount of IgG-FITC compared with Fc-ARM1”.

What about the “ADCC against A549 cells” value [6] of the same compound?
The value was “ADCC was not induced”.

And the “ADCC (% cytotoxicity) with recruited anti-CD20” value ([3]; Fc-ARM 10 nM + anti-CD20 100 nM, 16 h, E/T 1-8, LDH assay, n = 3)?
The value was “showed clear target cell killing”.

What about the “ADCC with increasing concentration of anti-CD20” value ([3]; Fc-ARM 10 nM, E/T = 8, 16 h, n = 3, Fig. 4C) of the same compound?
Its value is “induced ADCC more effectively”.

What about the “ADCC (% cytotoxicity) with excess FA” value ([3]; Fc-ARM2 10 nM + anti-CD20 100 nM + FA (1 μM), 16 h) of the same compound?
The value was “eliminated by excess FA”.

And the “ADCC with Fc fragment of anti-CD20” value ([3]; Fc-ARM2 + Fc fragment of anti-CD20 mAb, n = 3, Fig. 4D)?
Its value is “induced cytotoxicity upon recruitment by Fc-ARM2”.

What about the “ADCC (% cytotoxicity) after 6, 8 and 16 h co-culture” value ([3]; Fc-ARM + anti-CD20, E/T = 4, Fig. 4B) of the same compound?
Its value is “showed higher cytotoxicity compared with Fc-ARM1 + anti-CD20”.

And the “Recruitment of mouse IgG and ADCC” value [7]?
Its value is “did not work with mouse IgG”.

What about the “Recruitment of Fc-fluorescein (Fc-fluo) to cells” value ([8]; Fc-fluo 500 nM) of the same compound?
The value was “recruited the papain-digested Fc fragment of IgG1”.

And the “Recruitment of IgG-FITC to cells” value ([8]; IgG-FITC 500 nM, 30 min, 4 °C)?
The value was “successfully recruited FITC-labeled human IgG (IgG-FITC) to IGROV-1 cells”.

And the “Recruitment of IgG-FITC to cells with excess FA” value ([8]; IgG-FITC 500 nM, FA 100 µM as competitor)?
Its value is “diminished IgG-derived fluorescence”.

What about the “IFN-γ secretion from NK cells” value ([9]; Fc-ARM2 + anti-CD20, E/T = 8, ELISA of supernatant, Fig. 3B) of the same compound?
Its value is “secretion of interferon-γ (IFN-γ)”.

What about the “IFN-γ secretion from NK cells after 16 h” value ([9]; Fc-ARM + anti-CD20, E/T = 4, 16 h, Fig. S8) of the same compound?
Its value is “induced a higher amount of IFN-γ secretion”.

Reference: paper PMC8157400 (Chemical Science, 2020)
